Assay outcomes: PubChem BioAssay, Broad Institute
PfHsp90 yeast 2 – growth inhibition of yeast expressing Plasmodium Hsp90. S. cerevisiae expressing PfHsp90, BacTiter-Glo ATP, 48 h; yeast lacking PDR1 and PDR3 efflux regulators. inhibition, % at 9.4 µM. 0.32% of 310,000 active;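 active means every replicate shows inhibition above about 80%, whatever the replicate mean, limit read from the data; inconclusive means mean inhibition reaches the set limit but some replicate falls short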;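 further: 0% = DMSO neutral controls and 100% = 20 µM radicicol positive controls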
SKKanGAS inh – SKKanGAS growth inhibition; inhibition, % at 7.5 µM; 1.3% of 300,000 active; S. pyogenes SKKanGAS, kanamycin growth, BacTiter-Glo, 6 h;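 active means mean replicate score, as percent of positive control median, at least 50; inconclusive means mean below 50 but one replicate at or above 50; inactive means mean and every replicate below 50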;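 further: strain carries kanamycin resistance gene driven by streptokinase promoter and grows in 40 µg/ml kanamycin; loss of luminescence reflects streptokinase promoter inhibition or plain growth inhibition; 0% = median of DMSO wells and 100% = positive control at its reference dose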
Rtt109 Vps75 – blocks Candida albicans Rtt109/Vps75 acetyltransferase activity; inhibition, % at 34.9 µM; purified Rtt109/Vps75, ThioGlo CoA-SH fluorescence, 4 h; 0.16% of 330,000 active;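 active means inhibition of at least 50% in every replicate; inconclusive means best replicate reaches 50% inhibition but some replicates fall short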
Target sequence (Q5AAJ8 whole entry, looked up): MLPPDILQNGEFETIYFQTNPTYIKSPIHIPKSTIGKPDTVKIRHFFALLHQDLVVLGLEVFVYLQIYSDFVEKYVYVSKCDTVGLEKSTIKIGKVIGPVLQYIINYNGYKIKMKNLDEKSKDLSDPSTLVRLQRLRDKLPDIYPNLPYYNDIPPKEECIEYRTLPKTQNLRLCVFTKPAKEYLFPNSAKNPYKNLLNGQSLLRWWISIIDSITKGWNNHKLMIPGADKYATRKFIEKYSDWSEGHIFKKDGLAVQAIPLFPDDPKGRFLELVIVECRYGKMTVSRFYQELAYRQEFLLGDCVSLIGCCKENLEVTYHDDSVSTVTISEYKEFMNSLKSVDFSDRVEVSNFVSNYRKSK
FN deposition inh – fibronectin deposition inhibition; 0.086% of 350,000 active; inhibition, % at 12.6 µM; AH1F fibroblasts, Alexa488-fibronectin deposition fluorescence, overnight;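 active means mean inhibition across replicates of 30% or more, regardless of how many single replicates reach that level; inconclusive means mean under 30% yet at least half of replicates reach 30%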;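 further: positive control wells lacked labelled fibronectin entirely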
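Test system: AH1F fibroblast monolayer depositing Alexa488-labelled fibronectin into matrix. Input: 10000 cells per well. Technique: fluorescence, ex 485 nm, em 525 nm. Buffer or medium: DMEM plus 2% serum, read in PBS. Timing: 1 h cell adhesion before compound, then overnight fibronectin incubation. Compound: single dose, pinned. Read-out basis: inhibition from reduced deposited-fibronectin fluorescence.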
PglD DTNB – blocks C. jejuni PglD acetyltransferase activity. purified PglD enzyme, DTNB colorimetric CoA detection. inhibition, % at 12.5 µM. 0.098% of 360,000 active. AID 602405; in the data active means inhibition above about 16%, passing the limit was not always enough; inconclusive means no clear call, values can overlap the other calls
CSC inhib – cancer stem cell inhibition; 1.1% of 300,000 active; cancer stem cell-like cells viability, luminescence; AID 2717; inhibition, % at 7.5 µM; in the data active means inhibition above about 75%; inconclusive means no clear call, values can overlap the other calls; tested in HMLE shEcad cells
* = called active by the depositor; ? = inconclusive; nt = no result shown. This is a sample that favours compounds with a hit; in the whole collection about 1.7% have one here.

SMILES	PfHsp90 yeast 2	SKKanGAS inh	Rtt109 Vps75	FN deposition inh	PglD DTNB	CSC inhib
CCOC(=O)c1cnc(-n2nc(C)cc2C)nc1NNc1nc(C)cc(C)n1	-3	80*	nt	0	8	7
CC1(C)CN(c2ccccc2)N(C(=O)c2ccc(F)cc2)C1=O	31	-1	-3	nt	1	92*
CC(C)N=c1scc(-c2cccs2)n1/N=C/c1ccc(O)c(O)c1O	106*	nt	-6	-8	nt	43
CC(C)(C)C(=O)NNC(=O)c1cc(C(C)(C)C)nn1Cc1ccccc1	-6	3	-2	-6	nt	-18
CN(C)C(=O)c1cccc(-c2ccc3c(c2)[C@H]2[C@H](CCN2C(=O)C2CCOCC2)[C@@H](CO)N3)c1	nt	nt	nt	8	0	nt
CCCc1sc(N/N=C/c2ccccn2)nc1-c1ccc(F)cc1	124*	96*	-1	nt	-4	93*
O=S(=O)(c1cccs1)N1CCCCN2[C@@H](CO)[C@@H](c3ccc(-c4ccccc4)cc3)[C@@H]2C1	nt	nt	nt	nt	0	nt
CC(=O)NC1=NC(=O)/C(=C/c2cc(C)n(-c3cccc(C(=O)O)c3)c2C)S1	-25	34	31	3	nt	nt
CCOC(=O)c1sc2nc(C)nc(SCC(=O)N(C)C3CCS(=O)(=O)C3)c2c1C (stereo not drawn)	46	6	50*	-7	nt	-7
Cc1ccc(S(=O)(=O)N[C@@H]2CC[C@H](CCn3cc(C(C)C)nn3)O[C@H]2CO)cc1	nt	nt	nt	nt	-1	nt
Cc1noc(C)c1NC(=O)N(C)C[C@@H]1OCCCC[C@@H](C)Oc2ccc(NC(=O)CCC(F)(F)F)cc2C(=O)N([C@H](C)CO)C[C@@H]1C	nt	nt	nt	nt	-2	nt
CC1(C)N=C(N)N=C(N)N1c1cccc(C(=O)O)c1	28	6	21	-6	-6	-9
Oc1c(C(c2ccc(Cl)cc2)N2CCCC2)cc(Cl)c2cccnc12 (stereo not drawn)	128*	80*	3	-1	nt	99*
C[C@@H]1CCCCO[C@@H](CN(C)C(=O)Nc2ccc(F)cc2)[C@@H](C)CN([C@H](C)CO)C(=O)c2cc(N(C)C)ccc2O1	nt	nt	nt	nt	-2	nt
CCC(=O)N1CCN(c2ccc(NC(=O)c3ccc([N+](=O)[O-])o3)cc2Cl)CC1	-6	18	18	60*	nt	nt
O=C(NNC1=C(C(=O)C(F)(F)F)CCC1)c1ccccc1Cl	0	16	8	nt	-3	56
C[C@@H]1CN(C)C(=O)c2cccc(N)c2O[C@H]1CN(C)C(=O)OC(C)(C)C	nt	nt	nt	0	nt	nt
Cc1ccc(-c2nnc(NC(=O)c3ccc([N+](=O)[O-])o3)o2)c(C)c1	-54	70*	-3	4	5	-1
O=C(Cc1ccccn1)NCC[C@@H]1CC[C@H](NC(=O)Nc2ccc(F)cc2)[C@H](CO)O1	nt	nt	nt	nt	0	nt
CCC(C)(C)n1nnnc1C(c1ccncc1)N1CCC(Cc2ccccc2)CC1 (stereo not drawn)	-30	0	-2	-1	7	2
CCCCCCCCCn1c2c(c(=N)c3c1CCC3)CCC2	-32	21	68*	nt	-1	56
N=C1/C(=C/c2ccc(-c3cccc(C(=O)O)c3)o2)C(=O)N=C2SC=C(c3ccccc3)N12	-6	79*	-4	nt	nt	22
C[C@H](NC(=O)C[C@H]1C[C@H]2c3cc(NC(=O)c4cccnc4)ccc3O[C@H]2[C@@H](CO)O1)c1ccccc1	nt	nt	nt	nt	-2	nt
O=C1/C(=C\c2cc(Cl)c(O)c(Cl)c2)SC(=S)N1Cc1ccccc1	-25	90*	-11	-44	-10	104*
O=[N+]([O-])c1cc(-n2cnnn2)ccc1N1CCC(Cc2ccccc2)CC1	104*	24	10	2	-1	52
CCN1/C(=C\c2ccc3cc(C)ccc3[n+]2CC)Sc2cc(C)c(C)cc21	94*	71*	?	0	4	nt
O=C(Nc1ccc(-c2csc(Nc3cccc(C(F)(F)F)c3)n2)cc1)c1ccccc1	-3	84*	8	2	-1	136*
O=C(C[C@@H]1C[C@@H]2c3cc(NC(=O)Nc4ccc(C(F)(F)F)cc4)ccc3O[C@@H]2[C@H](CO)O1)NC1CCCCC1	nt	nt	nt	nt	2	nt
CCOP(=O)(OCC)c1nc(-c2cccc3ccccc23)oc1NCc1ccccc1	nt	27	nt	-8	2	nt
O=C(CN1CCCC1)Nc1sc2c(c1C(=O)Nc1ccc(Br)cc1)CCC2	-9	61*	-5	-2	1	12
